The subject of one series is MCF7. Kind of series: Cytotoxicity against human MCF7 cells. The class given is functional, cell-based. Summed up: (§1)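 MCF7 breast and COLO205 colon carcinoma cells were cultured in RPMI1640 with 10% FBS at 37 °C in humidified 5% CO2-95% air. Cytotoxicity was read as IC50 in µg/mL.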
In the next series the test system is KB. Put plainly: Cytotoxicity against human KB cells. The class given is functional, cell-based. Summed up: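 KB human epidermoid carcinoma cells were grown in DMEM with 10% FBS at 37 °C under humidified 5% CO2. Cytotoxicity was given as IC50 in µg/mL.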
The next series has as its system COLO 205. Put plainly: Cytotoxicity against human COLO205 cells. The format is functional, cell-based. Summed up: as §1
The nature of series [1]: Cytotoxicity against doxorubicin-resistant human K562/Adr cells. The class given is functional, cell-based. Summed up:
(§2)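 K562/Adr cells, a doxorubicin-resistant leukemia line, were grown in RPMI1640 with 10% FBS and 0.5 µM doxorubicin at 37 °C under humidified 5% CO2. Cytotoxicity was expressed as IC50 in µg/mL.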

Another series relates to K562. Kind of series: Cytotoxicity against multidrug-resistant human K562 cells. The class given is functional, cell-based. To be noted: in the assay text read “human K562 cells” for “multidrug-resistant human K562 cells”. Summed up:
as §2

Series [2] can be described thus: Cytotoxicity against multidrug-resistant human KB-C2 cells. The class given is functional, cell-based. Summed up:
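KB-C2, a multidrug-resistant KB subline, was maintained in DMEM with 10% FBS and 5 µM colchicine at 37 °C under humidified 5% CO2. Cytotoxicity was reported as IC50 in µg/mL.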

Series [3] addresses ATP-dependent translocase ABCB1 (Homo sapiens, UniProt P08183). Kind of series: Effect on P-glycoprotein expressed in KB-C2 cells assessed as increase in accumulation of rhodamine 123 at 50 uM. Conditions: kb-c2, 50 µM. The class given is cell-based. Summed up: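 For P-gp substrate accumulation, KB-C2 cells were incubated 2 h with 20 µM rhodamine 123 plus sample, then washed and lysed in 0.1% Triton X-100 in PBS. Retained fluorescence was measured and accumulation expressed as a percentage increase.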

Series [4] is described as follows: Cytotoxicity against multidrug-resistant human KB-C2 cells in presence of 2.5 uM colchicine. The format is functional, cell-based. In outline: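 KB-C2 cells were kept in DMEM with 10% FBS and 5 µM colchicine, then tested for cytotoxicity with 2.5 µM colchicine added during exposure to samples. IC50 was given in µg/mL.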

In brackets after ≈: the same amount, converted by molar mass.

Sequence of ATP-dependent translocase ABCB1 (P08183 whole entry): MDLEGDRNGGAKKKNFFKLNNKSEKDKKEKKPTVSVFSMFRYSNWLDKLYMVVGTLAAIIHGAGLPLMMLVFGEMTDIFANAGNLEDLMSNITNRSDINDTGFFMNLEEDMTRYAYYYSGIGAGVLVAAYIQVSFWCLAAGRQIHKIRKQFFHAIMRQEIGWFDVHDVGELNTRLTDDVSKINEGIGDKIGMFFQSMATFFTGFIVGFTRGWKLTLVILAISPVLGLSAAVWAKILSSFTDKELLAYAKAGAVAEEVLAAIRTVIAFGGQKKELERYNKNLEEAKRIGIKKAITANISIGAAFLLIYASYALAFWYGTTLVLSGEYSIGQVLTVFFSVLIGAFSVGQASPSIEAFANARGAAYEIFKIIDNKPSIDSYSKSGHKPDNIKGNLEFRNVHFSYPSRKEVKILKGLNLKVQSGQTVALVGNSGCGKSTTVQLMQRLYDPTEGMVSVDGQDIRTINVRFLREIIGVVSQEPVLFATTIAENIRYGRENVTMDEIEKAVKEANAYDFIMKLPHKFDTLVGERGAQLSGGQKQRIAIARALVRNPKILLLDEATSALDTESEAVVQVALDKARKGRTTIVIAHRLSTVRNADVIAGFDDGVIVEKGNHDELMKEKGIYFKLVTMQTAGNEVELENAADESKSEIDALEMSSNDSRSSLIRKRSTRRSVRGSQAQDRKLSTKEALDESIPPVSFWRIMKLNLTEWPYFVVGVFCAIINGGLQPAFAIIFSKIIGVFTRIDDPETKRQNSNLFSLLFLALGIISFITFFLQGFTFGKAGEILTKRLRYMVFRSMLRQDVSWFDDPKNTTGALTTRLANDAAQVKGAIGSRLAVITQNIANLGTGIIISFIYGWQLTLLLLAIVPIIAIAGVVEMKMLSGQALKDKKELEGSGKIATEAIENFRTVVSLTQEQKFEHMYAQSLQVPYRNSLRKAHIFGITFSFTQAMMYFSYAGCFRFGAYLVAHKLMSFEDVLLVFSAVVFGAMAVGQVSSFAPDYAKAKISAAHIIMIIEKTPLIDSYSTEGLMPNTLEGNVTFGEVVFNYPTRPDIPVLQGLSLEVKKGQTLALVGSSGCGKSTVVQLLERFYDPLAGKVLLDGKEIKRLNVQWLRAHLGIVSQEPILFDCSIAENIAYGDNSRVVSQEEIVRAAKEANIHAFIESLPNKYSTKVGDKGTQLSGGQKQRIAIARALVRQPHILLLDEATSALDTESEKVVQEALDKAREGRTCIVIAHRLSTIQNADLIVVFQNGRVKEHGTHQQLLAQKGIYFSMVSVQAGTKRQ

The IC50 is the concentration needed to halve the response being measured. In the case of `C=C1[C@@H](OC(=O)C(C)CC)C=C[C@@]2(C)CC[C@@H]3[C@@H](OC(=O)[C@@H]3C)[C@H]12` (some centres not stated), the IC50 (with MCF7; in the series with KB; with COLO 205; in series [1]; in the series on K562; in series [2]) was more than 100 µg/mL each time.

For `C=C1C=C[C@@H](OC(=O)/C(C)=C/C)[C@@]2(C)CC[C@@H]3[C@@H](OC(=O)[C@]3(C)O)[C@H]12`, the IC50 (in the series with MCF7; in the series with KB; with COLO 205; in series [1]; in the series on K562; in series [2]) was more than 100 µg/mL throughout.

In the case of `C=C1[C@H]2O[C@H]2[C@@H](OC(=O)/C(C)=C/C)[C@@]2(C)CC[C@@H]3[C@@H](OC(=O)[C@@]3(O)COC(=O)/C(C)=C\C)[C@H]12`, the IC50 in the series with MCF7 is more than 100 µg/mL; in the series on KB it was 91.4 µg/mL (≈ 198 µM); with COLO 205, more than 100 µg/mL; in series [1] it was more than 100 µg/mL; in series [4] it was 48.3 µg/mL; in the series with K562 it was more than 100 µg/mL. This compound also displayed an IC50 in series [2] of 98 µg/mL (≈ 213 µM). The Activity in series [3] was found to be 169%.

Consider `C/C=C(\C)C(=O)O[C@H]1C[C@](C)(O)C2CC=C(C)[C@H]2[C@@H]2OC(=O)[C@H](C)[C@@H]21` (some centres not stated), for which the IC50 was more than 100 µg/mL in the series with MCF7; more than 100 µg/mL with KB; more than 100 µg/mL in the series on COLO 205; more than 100 µg/mL in series [1]; 25.4 µg/mL in series [4]; more than 100 µg/mL in the series with K562. The 50% inhibitory concentration (IC50) in series [2] is more than 100 µg/mL. The Activity in series [3] came to 114%.

As for `C=C1C(=O)O[C@@H]2[C@H]1CC[C@]1(C)[C@H](OC(=O)/C(C)=C/C)C=CC(=C)[C@@H]21` [DEHYDROOOPODIN], the IC50 with KB was 46.1 µg/mL (≈ 140 µM); in series [1], more than 100 µg/mL; in series [4] it was 55.8 µg/mL; in the series with K562, 36.8 µg/mL (≈ 112 µM); in series [2], 56.9 µg/mL (≈ 173 µM).

In the case of `COc1cccc2c1C(=O)c1c(O)c3c(c(O)c1C2=O)C[C@@](O)(C(=O)CO)C[C@@H]3O[C@H]1C[C@H](N)[C@H](O)[C@H](C)O1` [DOXORUBICIN], the IC50 with KB was 0.22 µg/mL (≈ 0.405 µM); in series [1] it was 15.3 µg/mL (≈ 28.1 µM); with K562 it was 0.45 µg/mL (≈ 0.828 µM); in series [2], more than 100 µg/mL.

Regarding `C=C1C=C[C@@H](OC(=O)/C(C)=C/C)[C@@]2(C)CC[C@@H]3[C@@H](OC(=O)[C@@H]3C)[C@H]12` [OOPODIN], the IC50 in the series on KB is 34.7 µg/mL (≈ 105 µM); in series [1] it was 25.4 µg/mL (≈ 76.9 µM); in series [4], 13.8 µg/mL; in the series on K562, 35.1 µg/mL (≈ 106 µM); in series [2] it was 24.7 µg/mL (≈ 74.8 µM).

The values are drawn from ChEMBL document CHEMBL1141440, “Sesquiterpene lactones from the roots of Ferula varia and their cytotoxic activity” (J Nat Prod, 2007).
